Laboratory results from PMC4397581 (Nature chemical biology, 2015).

Key:
mouse neutrophils = assay: Mouse NET assay; assay type: cell-based; conditions: 10 µM pre-treatment, ionomycin
How it was run: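 Mouse peripheral blood neutrophils were isolated by density centrifugation plus hypotonic lysis (>90% pure). They were settled 15 min on uncoated glass-bottom wells in RPMI/10 mM HEPES at 37 °C, given compound or vehicle for 20 min, then stimulated with 4 µM ionomycin for 2 h at 37 °C. Cells were fixed in 2% PFA overnight at 4 °C, permeabilised, blocked, and stained with anti-citrullinated H3 (0.3 µg/mL, overnight 4 °C), a fluorescent secondary and Hoechst 33342. Fluorescence microscopy was used for blinded scoring of H3Cit+ cells and spread NETs by nuclear morphology.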

human neutrophils = assay: Human NET assay; assay type: cell-based; conditions: S. aureus, 5 bacteria per neutrophil, versus vehicle
How it was run: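 S. aureus was grown 20 h shaking in LB at 37 °C, washed in ice-cold PBS and added at 5× MOI for 3 h at 37 °C. Cells were fixed in 2% PFA and stained with Hoechst 33342. Confocal imaging was used, with algorithmic classification as lobulated, delobulated or diffused NETs, from 60 fields across 3 wells per treatment.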

[1] = system: histone deacetylases 1–11; assay: Histone deacetylase selectivity; assay type: biochemical; conditions: for inhibition of histone deacetylases 1–11: at 100 µM; for Activation of HDACs: up to 100 µM
PAD4 = PAD4 (Homo sapiens, UniProt Q9UM07); assay: PAD4 FP binding assay; conditions: 10 nM GSK215, mean of replicates
Sequence of PAD4 (Q9UM07 whole entry): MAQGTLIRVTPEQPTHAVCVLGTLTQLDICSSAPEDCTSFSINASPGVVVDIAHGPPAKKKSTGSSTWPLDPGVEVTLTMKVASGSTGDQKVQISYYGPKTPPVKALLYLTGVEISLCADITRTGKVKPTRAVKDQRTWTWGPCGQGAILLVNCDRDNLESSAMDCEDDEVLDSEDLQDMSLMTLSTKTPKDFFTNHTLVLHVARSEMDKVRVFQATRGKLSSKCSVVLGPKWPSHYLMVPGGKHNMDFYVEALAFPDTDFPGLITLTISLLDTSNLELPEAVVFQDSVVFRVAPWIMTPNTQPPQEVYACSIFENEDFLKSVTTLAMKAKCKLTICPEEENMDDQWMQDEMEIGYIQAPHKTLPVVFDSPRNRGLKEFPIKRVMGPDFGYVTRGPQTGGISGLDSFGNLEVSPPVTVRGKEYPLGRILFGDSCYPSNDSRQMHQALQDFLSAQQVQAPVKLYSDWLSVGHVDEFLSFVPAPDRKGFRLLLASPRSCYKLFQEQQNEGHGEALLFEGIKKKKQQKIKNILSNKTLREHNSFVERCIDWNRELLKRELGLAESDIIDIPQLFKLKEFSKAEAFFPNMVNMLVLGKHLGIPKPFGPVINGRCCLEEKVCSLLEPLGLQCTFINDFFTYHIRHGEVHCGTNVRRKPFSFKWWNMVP

[2] = system: panel of 50 unrelated proteins; assay: Off-target panel

Row | IC50 (PAD4; PAD4 FP Binding Assay IC50, 0 mM Ca, 0 mM Ca) [nM] | IC50 (PAD4; PAD4 FP Binding Assay IC50, 2 mM Ca, 2 mM Ca) [nM] | Structure (SMILES) | Histone H3 citrullination (mouse neutrophils) | NET formation (mouse neutrophils) | Diffused NETs (human neutrophils) | inhibition of histone deacetylases 1–11 [1] [%] | Activation of HDACs [1] | Off-target activity against a panel of 50 unrelated proteins [2]
1 | 200 | 1000 | CCn1c(-c2nc3cc(C(=O)N4CCC[C@@H](N)C4)cc(OC)c3n2C)cc2cccnc21 [GSK199, (R)-(3-Aminopiperidin-1-yl)(2-(1-ethyl-1H-pyrrolo[2,3-b]pyridin-2-yl)-7-methoxy-1-methyl-1H-benzo[d]imidazol-5-yl)methanone] | produced the same effect | produced the same effect | less marked inhibition | < 50 | partial activation of HDACs 1 and 8 at high concentrations | negligible off-target activity
2 |  |  | COc1cc(C(=O)N2CC[C@@H](O)[C@@H](N)C2)cc2nc(-c3cc4ccccc4n3CC3CC3)n(C)c12 [GSK484, ((3S,4R)-3-Amino-4-hydroxypiperidin-1-yl)(2-(1-(cyclopropylmethyl)-1H-indol-2-yl)-7-methoxy-1-methyl-1H-benzo[d]imidazol-5-yl)methanone] | dramatically diminished | dramatically diminished | clear, statistically-significant reduction | < 50 | no activation across HDACs 1–11 | negligible off-target activity
3 |  |  | CCn1c(-c2nc3ccc(C(=O)N4CCCC(N)C4)cc3n2C)cc2ccccc21 (centres unmarked) [GSK106, (3-Aminopiperidin-1-yl)(2-(1-ethyl-1H–indol-2-yl)-1-methyl-1H-benzo[d]imidazol-6-yl)methanone] | ineffective | ineffective | ineffective |  |  | 
